Experimental data: PubChem BioAssay AID449757 (Broad Institute, 2010)
The source made the active and inactive calls.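 The calls were made as follows: active = compounds whose fitted caspase activation midpoint falls no more than tenfold above the top tested dose; inconclusive = flat fit with activity between 30 and 70 percent, or failed fit; inactive = the rest.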

These molecules were tested on MEF Flag-A1-IRES-BIM, caspase-Glo luminescence, 3 h (assay: caspase activation in A1/BIM-primed MEFs, dose response, A1 (Bcl2A1) inhibitor project, cell-based, alternate construct, luminescence (AID 449757)).
How it was run: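 System: Flag-A1-IRES-BIM-primed MEF cells; Doses: 100 nL compound added per well by pin transfer; Times: 3 h at 37 °C, then 1 h detection at room temperature; Measured by: luminescent caspase activity measurement with CaspaseGlo reagent.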
CCOC(=O)C1=C(c2ccccc2)O/C(=C(/C#N)C(F)(F)F)S1 was tested, and the AC50 was > 35 µM (inactive). Molecule CCc1nc(N=Nc2c(O)[nH]c3ccccc23)c2c3c(sc2n1)CCC3 has an AC50 of 20.7 µM. With COc1ccc2c(-c3cc4ccc(OCc5ccc(F)cc5)cc4oc3=O)cc(=O)oc2c1 the AC50 was 21.1 µM. With COc1cc(CN2CCN(c3cc(C)ccc3C)CC2)ccc1O the AC50 was > 35 µM (inactive). For CCc1nn(-c2cc(Oc3cccc4ccccc34)nc(-c3ccccc3)n2)c(N)c1C#N, the AC50 was > 35 µM (inactive). In the case of O=C(Nc1ccc([N+](=O)[O-])cc1)c1nc[nH]c1C(=O)NC1CCCCC1, the AC50 is reported as > 35 µM (inactive). For Cc1cccc(Nc2nc(N)c([N+](=O)[O-])c(N3CCCC(C)C3)n2)c1 (configuration not stated), the AC50 was > 35 µM (inactive). N#Cc1cccnc1N1CCN(C(=O)c2cccc3c2C(=O)c2ccc(-c4ccc(Cl)c(C(F)(F)F)c4)cc2S3(=O)=O)CC1 was tested, and the AC50 was > 35 µM (inactive). In the case of Cc1ccc(C=C2C(Cl)=C(Cl)C(Cl)=C2Cl)cc1, the AC50 is reported as 4.67 µM. Molecule Cc1ccc(NC(=O)c2ccc(N/N=C/c3cccc(O)c3)c([N+](=O)[O-])c2)cc1 has an AC50 of 34.6 µM. With CCOc1ccc(NCc2cccn2-c2nnc(N3CCC(C(=O)NCCCN4CC(C)CC(C)C4)CC3)s2)cc1 (configuration not stated) the AC50 was > 35 µM (inactive). Molecule CCOC(=O)c1ccc(-c2ccc(/C=N/NC(=O)CN(c3cccc(C)c3)S(C)(=O)=O)o2)cc1 has an AC50 of 36.2 µM. With CCOC(=O)Cc1csc(/N=C/c2c(O)n(-c3ccc(C)c(C)c3)c(=O)c3ccccc23)n1 the AC50 was 15.9 µM. In the case of Cn1c(=NC(=O)CCl)sc2ccccc21, the AC50 is reported as > 35 µM (inactive). COC(=O)CSc1nc(N)c2c3c(sc2n1)C(c1ccccc1)SC(c1ccccc1)C3 (configuration not stated) was tested, and the AC50 was > 35 µM (inactive). For COc1ccc(-c2c(C#N)c(N)nc(Sc3ccc(Cl)cc3)c2C#N)cc1, the AC50 was > 35 µM (inactive). In the case of CC(=O)Nc1ccc(NC(=O)C(=O)NCC(c2ccco2)N2CCc3ccccc32)cc1 (configuration not stated), the AC50 is reported as 28.9 µM. In the case of COc1ccc(C(=O)/C=C/C(=O)N(CC(=O)NC2CCCCC2)Cc2cccs2)c(O)c1, the AC50 is reported as 24.5 µM. In the case of N#C/C(=C\c1ccc(OCc2ccccc2)cc1)C(=O)Nc1nc2c(s1)CCN(Cc1ccccc1)C2, the AC50 is reported as > 35 µM (inactive). In the case of CCOc1ccc(OCC(=O)N(CCC2=CCCCC2)c2c(N)n(Cc3ccccc3)c(=O)[nH]c2=O)cc1, the AC50 is reported as 20.9 µM. CCOc1cc(C(=O)CSc2nnc(CNc3ccc(Cl)cc3)o2)ccc1NC(=O)CC showed an AC50 of 15.3 µM. Cc1nn(Cc2ccc(Cl)cc2Cl)c(C)c1NC(=O)Cn1nc([N+](=O)[O-])c(Cl)c1C was tested, and the AC50 was > 35 µM (inactive). For Cc1ccc(C#N)c(SCC(=O)Nc2nccs2)n1, the AC50 was > 35 µM (inactive). For O=C(NC1CCCC1)c1cccc2c1C(=O)c1ccc(/C=C/c3ccccc3)cc1S2(=O)=O, the AC50 was 7.48 µM. For Cc1ccc2nc(N(CCCN(C)C)C(=O)c3ccc(S(=O)(=O)N4CCc5ccccc5C4)cc3)sc2c1, the AC50 was > 35 µM (inactive). COc1cc2ncnc(NCc3ccc(F)cc3)c2cc1OC was tested, and the AC50 was > 35 µM (inactive). For O=C(Nc1ccc2oc(-c3cccc(F)c3)nc2c1)c1ccccc1F, the AC50 was > 35 µM (inactive). In the case of COc1ccc(OC)c(NC(=O)c2cc(-c3cc(C)ccc3O)n[nH]2)c1, the AC50 is reported as > 35 µM (inactive). O=C(N/C=N/OCc1ccc(Cl)cc1Cl)NOCc1ncc(C(F)(F)F)cc1Cl was tested, and the AC50 was > 35 µM (inactive). For CCOC(=O)C(C(=O)OCC)c1cc(Br)c2noc3c2c1C(=O)c1ccccc1-3, the AC50 was 14.8 µM. For Cc1cc(=O)[nH]c(SCC(=O)Nc2ccc(Br)cc2)c1C#N, the AC50 was > 35 µM (inactive). For Cc1ccc(S(=O)(=O)c2nnn3c2nc(Nc2cccc(C)c2)c2ccccc23)cc1, the AC50 was > 35 µM (inactive). For COCc1cc(C)nc(SCC(=O)Nc2nc(C)cs2)c1C#N, the AC50 was > 35 µM (inactive). COc1cc(NC(=O)c2ccc(C)cc2C)ccc1NC(=O)c1cc2ccccc2o1 gave an AC50 of 32.3 µM. In the case of Clc1ccccc1CN(Cc1ccccc1)c1ncnc2nc[nH]c12, the AC50 is reported as > 35 µM (inactive). Nc1nc(F)nc2c1ncn2[C@@H]1O[C@H](CO)[C@@H](O)[C@H]1O was tested, and the AC50 was > 35 µM (inactive). Cc1ccc(C(=O)/C=C/C(=O)c2ccc(C)cc2)cc1 was tested, and the AC50 was 5.64 µM. CCc1ccc(Nc2n[n+](-c3ccccc3)c(/C=C/c3ccccc3)s2)cc1 was tested, and the AC50 was 10.3 µM. CC(C)CC(NC(=O)c1ccc(Cl)cc1)C(=O)OCC(=O)c1ccc2c(c1)NC(=O)CO2 (configuration not stated) showed an AC50 of 5.62 µM. C=C1CCc2c([nH]c3ccc(OCC(C)C)cc23)C1=O showed an AC50 of 8.5 µM. O=C(c1ccc(COc2ccc3ccccc3c2)o1)N1N=C(C(F)F)CC1(O)C(F)F (configuration not stated) was tested, and the AC50 was > 35 µM (inactive). CC(C)(C)[C@H](N)C(=O)N[C@H]1CCC2C3CC=C4C[C@@H](O)CC[C@]4(C)C3CC[C@@]21C (some centres not stated) was tested, and the AC50 was > 35 µM (inactive). In the case of CC(C)(C)c1ccc(C(=O)Nc2ccc(O)c3c(=O)cc(-c4cccc(Cl)c4)oc23)cc1, the AC50 is reported as > 35 µM (inactive). With CC(=O)Nc1ncnc2c1c(-c1ccc(Cl)cc1)nn2C(C)(C)C the AC50 was > 35 µM (inactive). For O=C(COc1ccccc1[N+](=O)[O-])Nc1ccc(NC(=O)c2cc3ccccc3o2)cc1, the AC50 was 28.7 µM. In the case of CC(C)(C)C1CCc2onc(C(=O)Nc3cccc(O)c3)c2C1 (configuration not stated), the AC50 is reported as > 35 µM (inactive). For CCC(Sc1nc2cc3c(cc2c(=O)n1Cc1ccco1)OCO3)C(=O)Nc1cccc(OC)c1 (configuration not stated), the AC50 was > 35 µM (inactive). For COc1ccccc1-c1cn[nH]c1-c1ccc(OCc2ccccc2)cc1O, the AC50 was > 35 µM (inactive). Work on CCOc1ccc(NC(=S)NC(=O)/C=C/c2ccc(C)cc2)c([N+](=O)[O-])c1 yielded an AC50 of 21 µM. COc1cc(/C=C(/C#N)c2nc3ccccc3[nH]2)ccc1OCC(=O)Nc1ccccc1C showed an AC50 of 6.32 µM. For O=C(Nc1ccc2oc(-c3ccccc3F)nc2c1)c1ccccc1F, the AC50 was > 35 µM (inactive). CCCCC1CCC(C(=O)N(CC(C)C)c2c(N)n(Cc3ccccc3)c(=O)[nH]c2=O)CC1 (configuration not stated) gave an AC50 of 8.13 µM. Molecule CC1CCc2c(sc3nc(C(C)(C)C)nc(N4CCN(C(=O)CCl)CC4)c23)C1 (configuration not stated) has an AC50 of 10.2 µM. Work on Cc1ccc(-c2nc(NC(=O)c3nn(C)cc3[N+](=O)[O-])sc2C)cc1 yielded an AC50 of 6.7 µM. In the case of O=C(CN(c1ccc(Br)cc1)S(=O)(=O)c1ccc(Cl)c([N+](=O)[O-])c1)NCCc1ccccc1, the AC50 is reported as > 35 µM (inactive). CCOC(=O)c1sc(NC(=O)CSc2nc(C)cc(C)c2C#N)c(C#N)c1C was tested, and the AC50 was > 35 µM (inactive). In the case of COc1cc(-c2cc(-c3ccccc3)nc(SCC(=O)Nc3nccs3)c2C#N)cc(OC)c1OC, the AC50 is reported as > 35 µM (inactive). CCOC(=O)c1c(C)oc2c1c(CN1CCN(C(=O)OCC)CC1)c(O)c1ccccc12 was tested, and the AC50 was 7.15 µM. With O=C1/C(=C\c2c(NCCOCCO)nc3ccccn3c2=O)SC(=S)N1Cc1ccco1 the AC50 was > 35 µM (inactive). For COC(=O)c1ccc2c(c1)C(C)(C)C(/C=C/c1ccccc1O)=[N+]2C, the AC50 was 11.3 µM. For CCS(=O)(=O)c1ncc(Cl)c(C(=O)Nc2ccc(S(=O)(=O)N3CCC(C)CC3)cc2)n1, the AC50 was > 35 µM (inactive). CCOc1ccc(-n2c(SCC(=O)Nc3ccc(Br)cc3)nc3n[nH]c(C)c3c2=N)cc1 showed an AC50 of 31 µM. With CN1C2CCC1/C(=C/c1ccccn1)C(=O)/C2=C\c1ccccn1 the AC50 was > 35 µM (inactive). With CCOc1cc(/C=N/Nc2cc(C)nc(-n3nc(C)cc3C)n2)ccc1O the AC50 was > 35 µM (inactive). COc1ccc(-c2ccc3c(c2)S(=O)(=O)c2cccc(C(=O)NCCOc4ccccc4)c2C3=O)cc1OC was tested, and the AC50 was > 35 µM (inactive). COc1cccc(C(=O)C(C#N)=C(SC)SC)c1 was tested, and the AC50 was > 35 µM (inactive). COc1ccc(Oc2cc(NC(=O)c3nn(C)cc3[N+](=O)[O-])cc([N+](=O)[O-])c2)cc1 was tested, and the AC50 was 21.3 µM.
